Here are results for 9 molecules from ChEMBL document CHEMBL4828723, “Synthesis and Biological Evaluation of Falcarinol-Type Analogues as Potential Calcium Channel Blockers” (J Nat Prod, 2021).

By inhibition is commonly meant the percentage by which the read-out fell short of the control. Usually IC50 stands for the midpoint of a concentration-inhibition curve.

In series [1] the test system is PC-12. The series is described as follows: Neuroprotective activity against NaN3-induced cell injury in rat PC12 cells assessed as cell survival rate at 100 uM measured after 24 hrs by CCK-8 assay (reference value: 49.9 to 52%). The settings on record: read-out: Survival. In kind it is functional. Background: Tetrazolium assays rely on reduction of a dye to a coloured formazan, in cell work by metabolically active cells.

Series [2] deals with PC-12. Put plainly: Neuroprotective activity against NaN3-induced cell injury in rat PC12 cells assessed as cell survival rate at 5 uM measured after 24 hrs by CCK-8 assay (reference value: 49.9 to 52%). In kind it is functional. The settings on record: read-out: Survival.
Series [3] has as its system PC-12. The series is described as follows: Neuroprotective activity against NaN3-induced cell injury in rat PC12 cells assessed as cell survival rate at 80 uM measured after 24 hrs by CCK-8 assay (reference value: 49.9 to 52%). It is filed as functional. The following applies: read-out: Survival.
Series [4] has as its system PC-12. Put plainly: Neuroprotective activity against NaN3-induced cell injury in rat PC12 cells assessed as cell survival rate at 40 uM measured after 24 hrs by CCK-8 assay (reference value: 49.9 to 52%). In kind it is functional. The following applies: read-out: Survival.
The subject of series [5] is PC-12. Put plainly: Neuroprotective activity against NaN3-induced cell injury in rat PC12 cells assessed as cell survival rate at 10 uM measured after 24 hrs by CCK-8 assay (reference value: 49.9 to 52%). It is filed as functional. The settings on record: read-out: Survival.
The test system of series [6] is PC-12. The series is described as follows: Neuroprotective activity against NaN3-induced cell injury in rat PC12 cells assessed as cell survival rate at 20 uM measured after 24 hrs by CCK-8 assay (reference value: 49.9 to 52%). In kind it is functional. The following applies: read-out: Survival.
The subject of series [7] is PC-12. The series is described as follows: Neuroprotective activity against NaN3-induced cell injury in rat PC-12 cells assessed as cell survival rate at 2 to 8 uM measured after 24 hrs by CCK-8 assay (reference value: 50%). The settings on record: dose 2-8 µM. In kind it is functional.
Series [8] addresses T1, Cav1.2 (L-type calcium channel alpha1c/beta2a/alpha2delta1) (Homo sapiens, UniProt P54289+Q08289+Q13936). Put plainly: Inhibition of human alpha1c/beta2a/alpha2delta1 Cav1.2 expressed in HEK293 cells assessed as time course of inhibition of membrane potential measured after washout with external solution at 30 uM by manual patch clamp technique. In kind it is cell-based. In short, it runs like this:
(§1)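 HEK-293 cells stably expressing hCav1.2 (α1C/β2a/α2δ1), induced with tetracycline 1 μg/mL for 24 h. Perforated whole-cell manual patch clamp (amphotericin B 250 μg/mL in pipette; Cs-methanesulfonate internal, pH 7.2) at 24 °C. Holding potential −90 mV, 1000 ms prepulse inactivating 20% of channels, then a 50 ms step to 0 mV, repeated every 15 s. I_Ca-L followed over time, then washout with external solution. Final ethanol/DMSO ≤1.00%.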
A general note: The patch-clamp technique gives a direct electrical read-out from membranes.

For series [9], the system named is PC-12. The series is described as follows: Neuroprotective activity in rat PC12 cells assessed as reduction in NaN3-induced LDH release at 4 uM measured by LDH release assay (reference value: 411.84 to 416.67 U/L). In kind it is functional. In short, it runs like this: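 PC12 injury model: glucose-free, serum-free RPMI 1640. Pretreatment 4 μM, 1 h before NaN3, then 24 h with NaN3. Cells disrupted by ultrasonication and centrifuged at 10 000 rpm for 10 min at 4 °C. Supernatant LDH measured with a commercial kit, in U/L. n = 3 independent experiments.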
On the technique in general: Release of lactate dehydrogenase indicates damage to the cell membrane.

Series [10] concerns the target L-type calcium channel alpha-1c/beta-2/alpha2delta-1 (Homo sapiens, UniProt P54289+Q13936+Q08289). Put plainly: Irreversible inhibition of human alpha1c/beta2a/alpha2delta1 Cav1.2 expressed in HEK293 cells assessed as decrease in membrane potential measured after washout with external solution at 100 uM by manual patch clamp technique. It is filed as cell-based. The following applies: hek293, 100 µM. In short, it runs like this: as §1

In series [11] the target is T1, Cav1.2 (L-type calcium channel alpha1c/beta2a/alpha2delta1). The series is described as follows: Inhibition of human alpha1c/beta2a/alpha2delta1 Cav1.2 expressed in HEK293 cells assessed as time course of inhibition of membrane potential measured after washout with external solution at 100 uM by manual patch clamp technique. It is filed as cell-based. In a few lines:
as §1

The target of series [12] is L-type calcium channel alpha-1c/beta-2/alpha2delta-1 (Homo sapiens, UniProt P54289+Q08289+Q13936). The series is described as follows: Inhibition of human alpha1c/beta2a/alpha2delta1 Cav1.2 expressed in HEK293 cells assessed as time course of inhibition of membrane potential measured after washout with external solution by manual patch clamp technique. In kind it is cell-based. In short, it runs like this: as §1

Series [13] concerns the target T1, Cav1.2 (L-type calcium channel alpha1c/beta2a/alpha2delta1). Put plainly: Inhibition of human alpha1c/beta2a/alpha2delta1 Cav1.2 expressed in HEK293 cells assessed as time course of inhibition of membrane potential measured after washout with external solution at 10 uM by manual patch clamp technique. In kind it is cell-based. In a few lines: as §1
Series [14] deals with PC-12. Put plainly: Neuroprotective activity in rat PC12 cells assessed as reduction in NaN3-induced MDA release at 5 uM measured (reference value: 253 nmol/mL). In kind it is functional.
Series [15] has as its system PC-12. Put plainly: Neuroprotective activity against NaN3-induced cell injury in rat PC12 cells assessed as cell survival rate at 20 uM measured after 24 hrs by CCK-8 assay (reference value: 50%). It is filed as functional. The following applies: read-out: Survival.
The test system of series [16] is PC-12. Put plainly: Neuroprotective activity against NaN3-induced cell injury in rat PC12 cells assessed as cell survival rate at 40 uM measured after 24 hrs by CCK-8 assay (reference value: 50%). In kind it is functional. The settings on record: read-out: Survival.
Series [17] relates to PC-12. The series is described as follows: Neuroprotective activity in rat PC12 cells assessed as reduction in NaN3-induced LDH release at 5 to 10 uM measured by LDH release assay (reference value: 411.84 to 416.67 U/L). It is filed as functional. The following applies: dose 5-10 µM.
Series [18] relates to PC-12. Put plainly: Neuroprotective activity against NaN3-induced cell injury in rat PC12 cells assessed as cell survival rate at 5 uM measured after 24 hrs by CCK-8 assay (reference value: 50%). In kind it is functional. The settings on record: read-out: Survival.
Series [19] relates to PC-12. The series is described as follows: Neurotrophic activity in rat PC12 cells assessed as cell survival rate at 1 uM measured after 24 hrs by CCK-8 assay (reference value: 50%). The settings on record: PC-12, 24 h.
In series [20] the test system is PC-12. The series is described as follows: Neuroprotective activity in rat PC12 cells assessed as prevention of NaN3-induced decrease in SOD release at 5 to 20 uM measured (reference value: 54 U/mg of protein). The settings on record: dose 5-20 µM. It is filed as functional.
In series [21] the test system is PC-12. Put plainly: Neuroprotective activity against NaN3-induced cell injury in rat PC12 cells assessed as cell survival rate at 10 uM measured after 24 hrs by CCK-8 assay (reference value: 50%). It is filed as functional. The settings on record: read-out: Survival.
The test system of series [22] is PC-12. Put plainly: Neuroprotective activity in rat PC12 cells assessed as prevention of NaN3-induced apoptosis at 5 to 10 uM measured after 24 hrs by Hoechst staining based assay. The following applies: dose 5-10 µM. It is filed as functional, cell-based. In a few lines:
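PC12 cells plated at about 1 × 10⁵ per well and cultured overnight. Pretreated 1 h with 5, 10 or 20 μM compound, then NaN₃ for 24 h in glucose-free, serum-free RPMI 1640 after two washes in glucose-free EBSS pH 7.5. Cells fixed 30 min in methanol, stained with Hoechst 33258 for 10 min at 37 °C in the dark, and scored for nuclear morphology by fluorescence microscopy (ex 350/em 461 nm).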

Calls of active or inactive are those of the source. The calls are words filed in the database; no cut-off is given here.

T1 sequence (P54289 25-956 limits assumed): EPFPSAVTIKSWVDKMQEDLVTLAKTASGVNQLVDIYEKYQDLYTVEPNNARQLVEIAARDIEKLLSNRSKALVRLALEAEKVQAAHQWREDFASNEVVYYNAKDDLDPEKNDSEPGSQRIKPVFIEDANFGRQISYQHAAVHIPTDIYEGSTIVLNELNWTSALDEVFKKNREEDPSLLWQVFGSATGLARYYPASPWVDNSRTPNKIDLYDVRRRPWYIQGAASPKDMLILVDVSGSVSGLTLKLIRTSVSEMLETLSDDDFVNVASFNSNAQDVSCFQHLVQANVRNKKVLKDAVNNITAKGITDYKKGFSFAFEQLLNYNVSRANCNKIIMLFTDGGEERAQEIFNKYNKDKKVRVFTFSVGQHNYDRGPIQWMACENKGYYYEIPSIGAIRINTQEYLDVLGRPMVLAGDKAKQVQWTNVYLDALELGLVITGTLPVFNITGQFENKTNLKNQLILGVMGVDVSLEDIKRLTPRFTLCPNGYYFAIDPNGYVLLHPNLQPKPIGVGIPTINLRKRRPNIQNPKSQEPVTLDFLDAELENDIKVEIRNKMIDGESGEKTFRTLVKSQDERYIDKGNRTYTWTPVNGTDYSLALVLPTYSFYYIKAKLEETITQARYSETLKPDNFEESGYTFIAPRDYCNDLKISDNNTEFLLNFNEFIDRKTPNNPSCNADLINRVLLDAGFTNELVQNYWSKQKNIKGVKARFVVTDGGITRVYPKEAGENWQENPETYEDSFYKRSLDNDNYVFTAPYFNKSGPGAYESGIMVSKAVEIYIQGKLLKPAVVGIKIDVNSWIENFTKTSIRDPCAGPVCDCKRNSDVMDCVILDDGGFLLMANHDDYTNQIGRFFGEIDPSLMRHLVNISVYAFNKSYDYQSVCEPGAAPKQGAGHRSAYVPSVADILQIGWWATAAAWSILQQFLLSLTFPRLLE
T1 sequence (P54289 957-1103 limits assumed): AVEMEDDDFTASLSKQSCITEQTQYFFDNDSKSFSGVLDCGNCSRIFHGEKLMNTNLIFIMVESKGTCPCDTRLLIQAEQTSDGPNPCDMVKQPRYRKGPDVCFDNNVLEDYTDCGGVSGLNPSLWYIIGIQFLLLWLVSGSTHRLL
T1 sequence (Q08289 whole entry): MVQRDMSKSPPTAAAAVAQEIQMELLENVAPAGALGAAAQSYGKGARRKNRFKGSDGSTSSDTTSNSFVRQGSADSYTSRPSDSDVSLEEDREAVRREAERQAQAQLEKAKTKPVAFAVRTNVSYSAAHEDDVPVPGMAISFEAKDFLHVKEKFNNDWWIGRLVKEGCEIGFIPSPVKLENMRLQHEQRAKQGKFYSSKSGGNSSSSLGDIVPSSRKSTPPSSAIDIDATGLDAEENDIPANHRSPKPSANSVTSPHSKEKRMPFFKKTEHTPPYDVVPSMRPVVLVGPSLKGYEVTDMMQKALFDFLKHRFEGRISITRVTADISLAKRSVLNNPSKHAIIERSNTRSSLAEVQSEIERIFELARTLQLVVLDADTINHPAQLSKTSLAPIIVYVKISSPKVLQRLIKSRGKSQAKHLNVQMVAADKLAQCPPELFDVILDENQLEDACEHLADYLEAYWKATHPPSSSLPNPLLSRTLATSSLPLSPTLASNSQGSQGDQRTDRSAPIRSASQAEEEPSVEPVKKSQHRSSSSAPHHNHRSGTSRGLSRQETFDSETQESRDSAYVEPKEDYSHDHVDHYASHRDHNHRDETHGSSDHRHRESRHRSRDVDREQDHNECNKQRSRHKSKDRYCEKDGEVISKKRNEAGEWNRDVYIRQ
T1 sequence (Q13936 whole entry): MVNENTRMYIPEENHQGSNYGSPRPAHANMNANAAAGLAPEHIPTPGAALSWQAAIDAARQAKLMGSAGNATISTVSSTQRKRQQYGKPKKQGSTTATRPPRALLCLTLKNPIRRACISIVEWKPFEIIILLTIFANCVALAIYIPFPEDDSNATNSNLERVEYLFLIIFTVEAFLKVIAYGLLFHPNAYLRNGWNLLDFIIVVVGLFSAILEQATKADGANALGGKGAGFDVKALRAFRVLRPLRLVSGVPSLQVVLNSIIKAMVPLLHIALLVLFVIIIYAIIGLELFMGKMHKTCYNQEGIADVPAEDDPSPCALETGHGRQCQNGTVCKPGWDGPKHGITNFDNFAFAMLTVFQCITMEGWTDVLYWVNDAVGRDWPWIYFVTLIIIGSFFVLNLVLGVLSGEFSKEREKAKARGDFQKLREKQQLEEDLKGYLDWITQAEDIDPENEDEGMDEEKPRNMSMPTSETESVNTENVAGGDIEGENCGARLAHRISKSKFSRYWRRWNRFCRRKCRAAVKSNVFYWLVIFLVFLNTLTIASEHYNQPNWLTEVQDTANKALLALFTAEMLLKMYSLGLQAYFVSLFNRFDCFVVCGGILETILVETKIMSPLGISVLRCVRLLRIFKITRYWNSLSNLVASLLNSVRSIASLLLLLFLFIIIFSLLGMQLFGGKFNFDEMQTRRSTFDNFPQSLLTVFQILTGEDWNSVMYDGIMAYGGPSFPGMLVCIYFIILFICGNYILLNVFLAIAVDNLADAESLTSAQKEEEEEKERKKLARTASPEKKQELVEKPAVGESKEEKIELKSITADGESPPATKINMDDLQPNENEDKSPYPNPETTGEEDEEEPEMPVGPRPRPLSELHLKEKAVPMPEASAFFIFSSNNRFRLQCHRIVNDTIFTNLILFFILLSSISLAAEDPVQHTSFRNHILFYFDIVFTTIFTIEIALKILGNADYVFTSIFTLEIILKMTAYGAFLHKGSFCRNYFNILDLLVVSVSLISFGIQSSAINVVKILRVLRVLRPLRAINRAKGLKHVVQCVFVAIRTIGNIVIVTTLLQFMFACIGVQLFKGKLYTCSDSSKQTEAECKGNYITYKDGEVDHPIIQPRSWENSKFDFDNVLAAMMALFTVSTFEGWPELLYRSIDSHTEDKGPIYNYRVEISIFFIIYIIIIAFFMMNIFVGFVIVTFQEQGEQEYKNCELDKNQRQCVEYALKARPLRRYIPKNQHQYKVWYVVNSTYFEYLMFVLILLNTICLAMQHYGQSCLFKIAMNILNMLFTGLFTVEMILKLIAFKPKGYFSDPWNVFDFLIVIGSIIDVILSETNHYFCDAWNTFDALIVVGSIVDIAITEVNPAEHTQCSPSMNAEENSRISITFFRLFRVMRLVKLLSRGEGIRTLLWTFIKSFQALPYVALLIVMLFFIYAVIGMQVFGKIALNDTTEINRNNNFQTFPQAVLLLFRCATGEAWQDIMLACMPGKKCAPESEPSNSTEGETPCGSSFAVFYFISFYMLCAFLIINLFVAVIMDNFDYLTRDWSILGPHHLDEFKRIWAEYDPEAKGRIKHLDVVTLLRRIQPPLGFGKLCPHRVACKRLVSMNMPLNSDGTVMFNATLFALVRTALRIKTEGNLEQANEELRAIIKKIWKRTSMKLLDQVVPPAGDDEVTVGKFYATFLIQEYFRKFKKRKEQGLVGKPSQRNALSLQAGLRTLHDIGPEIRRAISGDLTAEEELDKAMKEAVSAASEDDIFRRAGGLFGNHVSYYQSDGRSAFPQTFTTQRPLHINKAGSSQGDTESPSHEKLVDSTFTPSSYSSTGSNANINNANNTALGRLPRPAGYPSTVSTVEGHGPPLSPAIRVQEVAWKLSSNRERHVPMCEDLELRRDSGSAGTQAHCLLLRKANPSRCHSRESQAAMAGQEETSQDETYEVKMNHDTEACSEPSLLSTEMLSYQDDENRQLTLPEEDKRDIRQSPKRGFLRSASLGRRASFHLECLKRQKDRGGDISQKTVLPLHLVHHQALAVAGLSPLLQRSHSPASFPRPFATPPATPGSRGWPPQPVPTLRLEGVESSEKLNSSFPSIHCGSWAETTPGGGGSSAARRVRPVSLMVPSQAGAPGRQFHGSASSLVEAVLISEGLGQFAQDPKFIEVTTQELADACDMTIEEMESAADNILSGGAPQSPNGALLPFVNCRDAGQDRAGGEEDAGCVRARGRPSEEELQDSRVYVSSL
Chain of L-type calcium channel alpha-1c/beta-2/alpha2delta-1 (Homo sapiens, UniProt P54289+Q08289+Q13936) (P54289 25-956 limits assumed): as the sequence (P54289 25-956 limits assumed) above
Chain of L-type calcium channel alpha-1c/beta-2/alpha2delta-1 (Homo sapiens, UniProt P54289+Q08289+Q13936) (P54289 957-1103 limits assumed): as the sequence (P54289 957-1103 limits assumed) above
Chain of L-type calcium channel alpha-1c/beta-2/alpha2delta-1 (Homo sapiens, UniProt P54289+Q08289+Q13936) (Q08289 whole entry): as the sequence (Q08289 whole entry) above
Chain of L-type calcium channel alpha-1c/beta-2/alpha2delta-1 (Homo sapiens, UniProt P54289+Q08289+Q13936) (Q13936 whole entry): as the sequence (Q13936 whole entry) above

For the molecule `CCCCCCCCC[C@H](C#CC#C[C@H](O)c1ccccc1)OC(=O)c1ccccc1`, the viability at 100 µM in [1] is 31.3%. Moreover, the viability at 5 µM in series [2] amounted to 65.6%. Moreover, the viability at 80 µM in [3] was 36.2%. Besides, the viability at 40 µM in [4] is 51.7%. In [5], the viability at 10 µM is 63.7%. For the same molecule, the viability at 20 µM in series [6] came to 61.3%.

Consider `C#CC#C[C@H](O)c1ccccc1`, for which, in series [1], the viability at 100 µM was found to be 43.5%. The viability at 5 µM in series [2] came to 47.8%. Moreover, in series [3], the viability at 80 µM amounted to 47.5%. For the same molecule, the viability at 40 µM in [4] came out at 49.9%. The viability at 10 µM in series [5] came to 52.4%. In series [6], the viability at 20 µM came out at 55%.

`CCCCCCCCC[C@H](C#CC#C[Si](C(C)C)(C(C)C)C(C)C)OC(=O)c1ccccc1`: in series [1], the viability at 100 µM came out at 43.9%. Also, the viability at 5 µM in series [2] amounted to 50.4%. The viability at 80 µM in series [3] amounted to 46.4%. The viability at 40 µM in [4] was 46.4%. In addition, the viability at 10 µM in series [5] came to 47.9%. The viability at 20 µM in series [6] stood at 47.5%.

For `C=C[C@@H](O)C#CC#CC/C=C\CCCCCCC`, the Survival in [7] is listed as 59%. In addition, in series [8], the inhibition at 30 µM was determined as 28.1%. Further, the Activity in [9] is 211 U/L; in series [10], “Active”; in series [14], 68 nmol/mL. The inhibition at 100 µM in series [11] was 61.6%. Moreover, the IC50 in [12] amounted to 41.3 µM. In addition, the inhibition at 10 µM in series [13] came out at 7.9%.

For `CCCCCCCCC[C@@H](O)C#CC#C[Si](C(C)C)(C(C)C)C(C)C`, in series [1], the viability at 100 µM is 37.6%. For the same molecule, in series [2], the viability at 5 µM amounted to 49.4%. In addition, the viability at 80 µM in [3] was 39.5%. Also, in [4], the viability at 40 µM was found to be 43.5%. In addition, the viability at 10 µM in series [5] was determined as 47.8%. In [6], the viability at 20 µM is 46.2%.

Turning to `COc1cccc([C@@H](O)C#CC#C[Si](C(C)C)(C(C)C)C(C)C)c1`, the viability at 20 µM in series [15] was 61%. For the same molecule, in series [16], the viability at 40 µM amounted to 65%.

In the case of `CC(C)[Si](C#CC#C[C@@H](O)C1CCCC1)(C(C)C)C(C)C`, the viability at 20 µM in series [15] worked out at 66%. In addition, in series [16], the viability at 40 µM came to 65%.

On to `CC(C)[Si](C#CC#C[C@H](O)c1ccccc1)(C(C)C)C(C)C`, for which, in [1], the viability at 100 µM amounted to 51.9%. Further, the Activity in series [17] is 132 U/L; in series [20], 124 U/mg; in series [14], 47 nmol/mL. Moreover, the inhibition at 30 µM in [8] amounted to 38.6%. For the same molecule, the viability at 5 µM worked out at 60% in series [18] and 60.1% in [2]. Besides, the inhibition at 100 µM in [11] was 79.7%. In addition, the viability at 1 µM in series [19] was no more than 96%. Also, in [3], the viability at 80 µM was 53%. The viability at 40 µM in [4] amounted to 58.2%. In addition, the half-maximal inhibitory concentration (IC50) in series [12] came out at 41.3 µM. Also, the inhibition at 10 µM in [13] was determined as 7.7%. Further, the viability at 10 µM in series [5] came to 66.6%; in series [21], 67%. Besides, the viability at 20 µM in series [6] was 58%.

In the case of `CC(C)[Si](C#CC#C[C@H](O)c1cccc(F)c1)(C(C)C)C(C)C`, the Activity in series [17] stood at 132 U/L; in series [20] it was 124 U/mg; in [14], 53 nmol/mL. Besides, in series [18], the viability at 5 µM stood at 83%. Further, the viability at 10 µM in [21] is 76%. In addition, the outcome in [22] was Active.
